According to ChEMBL document CHEMBL4020840, “Synthesis and Biological Evaluation of Selenium-Containing 4-Anilinoquinazoline Derivatives as Novel Antimitotic Agents” (J Med Chem, 2018):

Test system: A549
Assay: Antitumor activity against human A549 cells xenografted in Balb/c mouse assessed as tumor growth inhibition at 30 mg/kg, ip treated once in 2 days for 10 days relative to control
Assay type: functional
Details: read-out: TGI
Summary of the method: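 Male BALB/c nude mice, 5 weeks old, 18−20 g. Right flank injected sc with 0.1 mL of 1 × 10⁷ cells/mL log-phase A549 in FBS-free DMEM. At ~100 mm³, randomised into groups of 5 and dosed ip every 2 days; vehicle controls got equal volume. Tumour volume (0.5 × length × width²) and body weight recorded every 2 days.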

## COc1ccc(/C=C\c2cc(OC)c(OC)c(OC)c2)cc1OP(=O)(O)O [FOSBRETABULIN]
  inhibition in vivo at 30 mg/kg: 56.6%
